Reference: ChEMBL document CHEMBL3779864, “Dual Alleviation of Acute and Neuropathic Pain by Fused Opioid Agonist-Neurokinin 1 Antagonist Peptidomimetics” (ACS Med Chem Lett, 2015)
The source made the active and inactive calls. The rule behind the calls is not given here.

Legend:
Substance-P receptor = Substance-P receptor (Homo sapiens, UniProt P25103); test: Displacement of [3H]SP from human NK1 receptor transfected in CHO cells by liquid scintillation counting method; type: cell-based
Summary of the method: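 hNK1 receptor expressed in CHO cells, measured as [3H]SP displacement. Values are means of 3–4 experiments.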

Mu-type opioid receptor [1] = biological target: Mu-type opioid receptor (Rattus norvegicus, UniProt P33535); test: Displacement of [3H]DAMGO from mu opioid receptor in rat brain membrane after 2 hrs; type: cell membranes
Summary of the method: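 Rat brain membranes, with [3H]DAMGO as the MOR radioligand, measured as displacement binding. Values are means of 3–4 experiments.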

[2] = biological target: Delta-type opioid receptor (Rattus norvegicus, UniProt P33533); test: Displacement of [3H]DSLET from delta opioid receptor in rat brain membrane after 2 hrs; type: cell membranes
Summary of the method: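 Rat brain membranes, with [3H]DSLET as the DOR radioligand, measured as displacement binding. Values are means of 3–4 experiments.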

Mu-type opioid receptor [3] = biological target: Mu-type opioid receptor (Cavia porcellus, UniProt P97266); test: Agonist activity at mu opioid receptor in guinea pig ileum assessed as inhibition of electrically-stimulated muscle contraction; type: tissue-based
Summary of the method: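 Guinea pig ileum preparation used as the MOR-representative functional assay. Values are means of 3–4 experiments.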

[4] = biological target: Delta-type opioid receptor (Mus musculus, UniProt P32300); test: Agonist activity at delta opioid receptor in mouse vas deferens assessed as inhibition of electrically-stimulated muscle contraction; type: tissue-based
Summary of the method: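 Electrically stimulated mouse vas deferens, a DOR-representative tissue assay. Means of 3–4 experiments.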

Rattus norvegicus [5] = test: Antinociceptive activity in Wistar rat model of chronic constriction injury-induced neuropathic pain assessed as reduction in hyperalgesia at 1 nmol dosed on day7 after tolerance development with morphine dosed at 3.5 nmol, it QD for 6 days by cold plate test; type: functional, organism-based
Summary of the method: (§1)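 Cross-tolerance design in CCI rats: intrathecal dosing once daily for 6 days from day 7 post-CCI (morphine 3.5 nmol, hybrids 0.8 or 1 nmol). On day 7 of dosing (day 14 post-CCI), morphine-tolerant rats received a single hybrid dose and hybrid-tolerant rats received morphine 3.5 nmol. Read by von Frey or cold plate and compared with pretest, day 1 and day 6.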

Rattus norvegicus [6] = organism: Rattus norvegicus; test: Antinociceptive activity in Wistar rat model of chronic constriction injury-induced neuropathic pain assessed as reduction in hyperalgesia at 0.8 to 3.5 nmol after 30 mins by cold plate test; type: functional, organism-based
Summary of the method: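 Rats underwent chronic constriction injury of the sciatic nerve. Seven days later, drug was given intrathecally as single injections at increasing doses. Hyperalgesia was read by cold plate test 30 min after dosing and compared with vehicle-treated CCI rats.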

Rattus norvegicus [7] = organism: Rattus norvegicus; test: Antinociceptive activity in Wistar rat model of chronic constriction injury-induced neuropathic pain assessed as reduction in allodynia at 0.8 to 3.5 nmol after 30 mins by von Frey test; type: functional, organism-based
Summary of the method: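 Rats underwent chronic constriction injury of the sciatic nerve. Seven days later, drug was given intrathecally as single injections at increasing doses. Allodynia was read by von Frey test 30 min after dosing and compared with vehicle-treated CCI rats.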

Rattus norvegicus [8] = organism: Rattus norvegicus; test: Antinociceptive activity in Wistar rat model of chronic constriction injury-induced neuropathic pain assessed as reduction in allodynia at 3.5 nmol, it QD for 6 consecutive days by von Frey test; type: functional, organism-based
Summary of the method: (§2)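 Rats with chronic constriction injury of the sciatic nerve, dosed intrathecally once daily for 6 consecutive days starting day 7 post-CCI. Allodynia measured by von Frey, hyperalgesia by cold plate. Doses: morphine 3.5 nmol, hybrids 0.8 or 1 nmol. Compared with vehicle-treated CCI rats and with morphine-treated CCI rats.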

Rattus norvegicus [9] = test: Potency index, ratio of antiallodynic effect of compound to antiallodynic effect of morphine in it dosed naive Wistar rat at 0.8 to 3.5 nmol after 30 mins by cold plate test; type: functional
Rattus norvegicus [10] = organism: Rattus norvegicus; test: Antinociceptive activity in Wistar rat model of chronic constriction injury-induced neuropathic pain assessed as reduction in hyperalgesia at 1 nmol, it QD for 6 consecutive days by cols plate test; type: functional, organism-based; summary of the method: as §2
Rattus norvegicus [11] = test: Antinociceptive activity in Wistar rat model of chronic constriction injury-induced neuropathic pain assessed as reduction in hyperalgesia at 3.5 nmol dosed on day7 after tolerance development with compound13 dosed at 1 nmol, it QD for 6 days by cold plate test; type: functional, organism-based; summary of the method: as §1
Rattus norvegicus [12] = organism: Rattus norvegicus; test: Antinociceptive activity in Wistar rat model of chronic constriction injury-induced neuropathic pain assessed as reduction in allodynia at 1 nmol, it QD for 6 consecutive days by von Frey test; type: functional, organism-based; summary of the method: as §2
Rattus norvegicus [13] = organism: Rattus norvegicus; test: Potency index, ratio of antinociceptive activity of compound at 8 to 10 nmol, it to antinociceptive activity of morphine at 35 nmol, it in naive Wistar rat after 30 mins; type: functional
Rattus norvegicus [14] = organism: Rattus norvegicus; test: Antinociceptive activity in naive Wistar rat at 10 nmol, it after 30 mins by tail flick test analysis; type: functional, organism-based
Summary of the method: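 Naïve rats dosed intrathecally, compared with vehicle-treated naïve rats. Tail-flick latency read 30 min after administration.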

Rattus norvegicus [15] = test: Antinociceptive activity in Wistar rat model of chronic constriction injury-induced neuropathic pain assessed as reduction in allodynia at 1 nmol dosed on day7 after tolerance development with morphine dosed at 3.5 nmol, it QD for 6 days by von Frey test; type: functional, organism-based; summary of the method: as §1
Rattus norvegicus [16] = organism: Rattus norvegicus; test: Antinociceptive activity in Wistar rat model of chronic constriction injury-induced neuropathic pain assessed as reduction in hyperalgesia at 1 nmol, it QD for 6 consecutive days measured on day-4 and day-5 by cold plate test relative to morphine; type: functional, organism-based; summary of the method: as §2
Rattus norvegicus [17] = test: Antinociceptive activity in it dosed naive Wistar rat after 30 mins by tail flick test analysis; type: functional, organism-based
Summary of the method: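 Naïve rats were dosed intrathecally at several doses. Tail-flick latency was read 30 min after dosing and compared with vehicle-treated naïve rats.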

Rattus norvegicus [18] = organism: Rattus norvegicus; test: Antinociceptive activity in Wistar rat model of chronic constriction injury-induced neuropathic pain assessed as reduction in hyperalgesia at 3.5 nmol, it QD for 6 consecutive days by cols plate test; type: functional, organism-based; summary of the method: as §2
Rattus norvegicus [19] = test: Antinociceptive activity in Wistar rat model of chronic constriction injury-induced neuropathic pain assessed as reduction in hyperalgesia at 3.5 nmol dosed on day7 after tolerance development with compound12 dosed at 0.8 nmol, it QD for 6 days by cold plate test; type: functional, organism-based; summary of the method: as §1
Rattus norvegicus [20] = organism: Rattus norvegicus; test: Antinociceptive activity in naive Wistar rat at 35 nmol, it after 2 hrs by tail flick test analysis; type: functional, organism-based
Rattus norvegicus [21] = organism: Rattus norvegicus; test: Antinociceptive activity in Wistar rat model of chronic constriction injury-induced neuropathic pain assessed as reduction in hyperalgesia at 0.8 nmol, it QD for 6 consecutive days by cols plate test; type: functional, organism-based
Summary of the method: (§3)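 Starting day 7 after sciatic nerve CCI, rats got 0.8 nmol i.t. once daily for 6 consecutive days. Allodynia was read by von Frey and hyperalgesia by cold plate. Comparisons were against vehicle-treated CCI rats and against rats given morphine 3.5 nmol i.t. on the same schedule.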

Rattus norvegicus [22] = organism: Rattus norvegicus; test: Antinociceptive activity in Wistar rat model of chronic constriction injury-induced neuropathic pain assessed as reduction in hyperalgesia at 0.8 nmol, it QD for 6 consecutive days measured on day-4 and day-5 by cold plate test relative to morphine; type: functional, organism-based; summary of the method: as §3
Rattus norvegicus [23] = test: Antinociceptive activity in Wistar rat model of chronic constriction injury-induced neuropathic pain assessed as reduction in hyperalgesia at 0.8 nmol dosed on day7 after tolerance development with morphine dosed at 3.5 nmol, it QD for 6 days by cold plate test; type: functional, organism-based
Summary of the method: (§4)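 Rats with sciatic nerve CCI got morphine 3.5 nmol i.t. once daily for 6 days, starting day 7 after CCI. On day 7 of repeated dosing (day 14 after CCI) they received a single i.t. dose of 0.8 nmol. Allodynia was read by von Frey and hyperalgesia by cold plate. Each was compared with pretest, with day 6 and with day 1 of dosing.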

Rattus norvegicus [24] = test: Antinociceptive activity in Wistar rat model of chronic constriction injury-induced neuropathic pain assessed as reduction in allodynia at 0.8 nmol dosed on day7 after tolerance development with morphine dosed at 3.5 nmol, it QD for 6 days by von Frey test; type: functional, organism-based; summary of the method: as §4
Rattus norvegicus [25] = organism: Rattus norvegicus; test: Antinociceptive activity in Wistar rat model of chronic constriction injury-induced neuropathic pain assessed as reduction in allodynia at 0.8 nmol, it QD for 6 consecutive days by von Frey test; type: functional, organism-based; summary of the method: as §3
Rattus norvegicus [26] = organism: Rattus norvegicus; test: Antinociceptive activity in naive Wistar rat at 8 nmol, it after 2 hrs by tail flick test analysis; type: functional, organism-based
Summary of the method: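 Naïve rats got an intrathecal dose. The tail-flick response was followed over time up to 2 h after dosing.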

Mu-type opioid receptor (Rattus norvegicus, UniProt P33535), sequence (P33535 whole entry): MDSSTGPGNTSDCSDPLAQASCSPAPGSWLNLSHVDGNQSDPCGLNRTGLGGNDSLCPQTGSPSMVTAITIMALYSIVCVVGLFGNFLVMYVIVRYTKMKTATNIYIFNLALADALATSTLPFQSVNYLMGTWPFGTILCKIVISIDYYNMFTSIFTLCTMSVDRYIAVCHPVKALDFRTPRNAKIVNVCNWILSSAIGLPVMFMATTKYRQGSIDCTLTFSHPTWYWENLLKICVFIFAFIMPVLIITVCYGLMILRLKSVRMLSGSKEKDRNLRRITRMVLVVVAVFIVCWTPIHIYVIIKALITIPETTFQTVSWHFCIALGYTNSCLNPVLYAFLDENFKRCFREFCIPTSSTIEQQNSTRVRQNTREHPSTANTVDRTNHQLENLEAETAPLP
Mu-type opioid receptor (Cavia porcellus, UniProt P97266), sequence (P97266 whole entry): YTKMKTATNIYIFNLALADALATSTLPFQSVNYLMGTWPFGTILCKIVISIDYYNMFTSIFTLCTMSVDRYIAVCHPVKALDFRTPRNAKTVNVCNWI
Delta-type opioid receptor (Rattus norvegicus, UniProt P33533), sequence (P33533 whole entry): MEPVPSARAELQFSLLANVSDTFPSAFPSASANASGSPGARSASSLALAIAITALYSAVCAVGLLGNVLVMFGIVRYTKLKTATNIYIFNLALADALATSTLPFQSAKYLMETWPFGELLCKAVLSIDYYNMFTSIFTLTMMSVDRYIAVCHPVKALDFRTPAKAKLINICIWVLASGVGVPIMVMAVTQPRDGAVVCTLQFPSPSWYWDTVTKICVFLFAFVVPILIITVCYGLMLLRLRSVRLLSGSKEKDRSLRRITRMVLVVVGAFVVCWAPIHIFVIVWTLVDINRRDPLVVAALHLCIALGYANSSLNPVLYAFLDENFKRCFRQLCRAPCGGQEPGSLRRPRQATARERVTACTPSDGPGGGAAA
Delta-type opioid receptor (Mus musculus, UniProt P32300), sequence (P32300 whole entry): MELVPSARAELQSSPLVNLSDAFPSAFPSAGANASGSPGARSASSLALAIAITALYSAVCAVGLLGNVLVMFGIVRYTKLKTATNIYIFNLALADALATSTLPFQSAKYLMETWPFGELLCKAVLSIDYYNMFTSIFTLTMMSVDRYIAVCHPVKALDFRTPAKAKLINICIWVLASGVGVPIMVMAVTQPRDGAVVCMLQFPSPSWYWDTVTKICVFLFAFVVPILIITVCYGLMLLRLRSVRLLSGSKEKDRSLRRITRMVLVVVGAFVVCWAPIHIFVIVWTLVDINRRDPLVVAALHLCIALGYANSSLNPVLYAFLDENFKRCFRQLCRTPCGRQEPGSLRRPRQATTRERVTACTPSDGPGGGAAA
Substance-P receptor, sequence (P25103 whole entry): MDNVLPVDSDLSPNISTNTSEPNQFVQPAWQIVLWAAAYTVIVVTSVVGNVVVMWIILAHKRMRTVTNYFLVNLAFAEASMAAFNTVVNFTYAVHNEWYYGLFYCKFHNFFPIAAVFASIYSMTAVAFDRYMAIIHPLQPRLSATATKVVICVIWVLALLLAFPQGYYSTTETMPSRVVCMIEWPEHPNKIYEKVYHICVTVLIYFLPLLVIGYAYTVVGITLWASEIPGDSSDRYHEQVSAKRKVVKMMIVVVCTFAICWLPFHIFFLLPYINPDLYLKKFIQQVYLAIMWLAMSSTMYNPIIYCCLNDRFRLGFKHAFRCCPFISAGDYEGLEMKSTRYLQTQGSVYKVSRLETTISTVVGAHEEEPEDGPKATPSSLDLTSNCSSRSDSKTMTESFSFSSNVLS

Cc1cc(O)cc(C)c1C[C@H](N)C(=O)N[C@H](CCCNC(=N)N)C(=O)N[C@@H](Cc1ccccc1)C(=O)N[C@@H](CCCCN)C(=O)N1CC[C@@H](C(=O)N(C)Cc2cc(C(F)(F)F)cc(C(F)(F)F)c2)[C@H](c2ccccc2)C1
Ki (Substance-P receptor): 1.2 nM
Ki (Mu-type opioid receptor [1]): 39.8 nM
Ki [2]: 339 nM
IC50 (Mu-type opioid receptor [3]): 658 nM
IC50 [4]: 349 nM

Cc1cc(O)cc(C)c1C[C@H](N)C(=O)N[C@H](CCCNC(=N)N)C(=O)N[C@@H](Cc1ccccc1)C(=O)N[C@@H](CCCCN)CC(=O)N1CC[C@@H](C(=O)N(C)Cc2cc(C(F)(F)F)cc(C(F)(F)F)c2)[C@H](c2ccccc2)C1
Ki (Substance-P receptor): 2.2 nM
Ki (Mu-type opioid receptor [1]): 20.2 nM
Ki [2]: > 1000 nM
IC50 (Mu-type opioid receptor [3]): 538 nM
IC50 [4]: 1660 nM

Cc1cc(O)cc(C)c1C[C@H](N)C(=O)N[C@H](CCCNC(=N)N)C(=O)N[C@H]1Cc2ccccc2CN(CCC(=O)N(C)[C@@H]2CCN(C(=O)c3cc(C(F)(F)F)cc(C(F)(F)F)c3)C[C@@H]2c2ccccc2)C1=O
Activity (Rattus norvegicus [5]): Active
Activity (Rattus norvegicus [6]): Active
Activity (Rattus norvegicus [7]): Active
Activity (Rattus norvegicus [8]): inactive
Ratio (Rattus norvegicus [9]): 3.5
Ki (Substance-P receptor): 1.4 nM
Activity (Rattus norvegicus [10]): inactive
Activity (Rattus norvegicus [11]): Active
Activity (Rattus norvegicus [12]): inactive
Ki (Mu-type opioid receptor [1]): 1.82 nM
Ki [2]: 11.2 nM
IC50 (Mu-type opioid receptor [3]): 13 nM
Ratio (Rattus norvegicus [13]): 3.5
IC50 [4]: 12.6 nM
Activity (Rattus norvegicus [14]): Active
Activity (Rattus norvegicus [15]): Active
Activity (Rattus norvegicus [16]): Active

Cc1cc(O)cc(C)c1C[C@H](N)C(=O)N[C@H](CCCNC(=N)N)C(=O)N[C@@H](Cc1ccccc1)C(=O)N[C@@H](CCCCN)C(=O)N(C)[C@@H]1CCN(C(=O)c2cc(C(F)(F)F)cc(C(F)(F)F)c2)C[C@@H]1c1ccccc1
Ki (Substance-P receptor): 1.1 nM
Ki (Mu-type opioid receptor [1]): 54 nM
Ki [2]: > 1000 nM
IC50 (Mu-type opioid receptor [3]): 70.2 nM
IC50 [4]: 814 nM

Cc1cc(O)cc(C)c1C[C@H](N)C(=O)N[C@H](CCCNC(=N)N)C(=O)N[C@H]1Cc2ccccc2CN(CCC(=O)N2CC[C@@H](C(=O)N(C)Cc3cc(C(F)(F)F)cc(C(F)(F)F)c3)[C@H](c3ccccc3)C2)C1=O
Ki (Substance-P receptor): 1.9 nM
Ki (Mu-type opioid receptor [1]): 3.07 nM
Ki [2]: 7.07 nM
IC50 (Mu-type opioid receptor [3]): 30.1 nM
IC50 [4]: 10.3 nM

CN[C@@H]1CCN(C(=O)c2cc(C(F)(F)F)cc(C(F)(F)F)c2)C[C@@H]1c1ccccc1
Activity (Rattus norvegicus [6]): Active
Activity (Rattus norvegicus [7]): Active
Activity (Rattus norvegicus [8]): inactive
Activity (Rattus norvegicus [17]): inactive

Cc1cc(O)cc(C)c1C[C@H](N)C(=O)N[C@H](CCCNC(=N)N)C(=O)N[C@@H](Cc1ccccc1)C(=O)N[C@@H](CCCCN)CC(N)=O
Ki (Mu-type opioid receptor [1]): 0.187 nM
Ki [2]: 290 nM
IC50 (Mu-type opioid receptor [3]): 5.9 nM
IC50 [4]: 7.7 nM

CN1CC[C@]23c4c5ccc(O)c4O[C@H]2[C@@H](O)C=C[C@H]3[C@H]1C5 [MORPHINE]
Activity (Rattus norvegicus [6]): Active
Activity (Rattus norvegicus [7]): Active
Activity (Rattus norvegicus [8]): inactive
Activity (Rattus norvegicus [18]): Active
Activity (Rattus norvegicus [19]): Active
Activity (Rattus norvegicus [20]): Active
Ratio (Rattus norvegicus [13]): 3.5

Cc1cc(O)cc(C)c1C[C@H](N)C(=O)N[C@H](CCCNC(=N)N)C(=O)N[C@@H](Cc1ccccc1)C(=O)N[C@@H](CCCCN)C(=O)N1CCN([C@@H]2CCN(C(=O)c3cc(C(F)(F)F)cc(C(F)(F)F)c3)C[C@@H]2c2ccccc2)CC1
Ki (Substance-P receptor): 0.99 nM
Ki (Mu-type opioid receptor [1]): 9.91 nM
Ki [2]: 533 nM
IC50 (Mu-type opioid receptor [3]): 137 nM
IC50 [4]: 384 nM

Cc1cc(O)cc(C)c1C[C@H](N)C(=O)N[C@H](CCCNC(=N)N)C(=O)N[C@H]1Cc2ccccc2CN(CCC(=O)N2CCN([C@@H]3CCN(C(=O)c4cc(C(F)(F)F)cc(C(F)(F)F)c4)C[C@@H]3c3ccccc3)CC2)C1=O
Activity (Rattus norvegicus [21]): Active
Activity (Rattus norvegicus [6]): Active
Activity (Rattus norvegicus [7]): Active
Activity (Rattus norvegicus [8]): inactive
Ratio (Rattus norvegicus [9]): 3.5
Ki (Substance-P receptor): 1.4 nM
Activity (Rattus norvegicus [11]): Active
Activity (Rattus norvegicus [22]): Active
Activity (Rattus norvegicus [23]): Active
Ki (Mu-type opioid receptor [1]): 1.18 nM
Ki [2]: 10.6 nM
IC50 (Mu-type opioid receptor [3]): 20.3 nM
Ratio (Rattus norvegicus [13]): 3.5
IC50 [4]: 14.1 nM
Activity (Rattus norvegicus [24]): Active
Activity (Rattus norvegicus [25]): inactive
Activity (Rattus norvegicus [26]): Active
